Data reported in article PMC10422108 (Journal of Pharmaceutical Analysis, 2023).

Legend:
Lewis lung cancer (LLC) = test: Antitumor activity in Lewis lung cancer; assay type: in vivo, C57BL/6J male mice; settings: LLC mice; PTX 25 mg/kg; PTX-R 14.4, 28.8, 57.6 mg/kg; 11 day; versus control
[1] = system: CTL1, OCT1 and OCT2 in LLC cells; test: PTX-R uptake assay with transporter inhibitors; assay type: cell-based, mouse; settings: 100 μmol/L HC-3, 60 μmol/L quinidine or 60 μmol/L cimetidine, 10 min
How it was run: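 LLC cells seeded at 2 × 10^5 cells/mL, grown 48 h, PBS-washed. Preincubated 20 min with inhibitor or PBS, then 4.5 μmol/L test compound ± inhibitor for 10 min. Stopped by three cold PBS washes; lysed 30 min in cold MeOH/0.1% FA containing 100 ng/mL docetaxel internal standard. Extract dried, reconstituted in ACN:H2O 1:9, quantified by LC-MS/MS (MRM).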

indices of the spleen and thymus (Lewis lung cancer (LLC)): notably reduced
Compound: CC(=O)O[C@H]1C(=O)[C@@]2(C)[C@H]([C@H](OC(=O)c3ccccc3)[C@]3(O)C[C@H](OC(=O)[C@H](O)[C@@H](NC(=O)c4ccccc4)c4ccccc4)C(C)=C1C3(C)C)[C@]1(OC(C)=O)CO[C@@H]1C[C@@H]2O [PTX, paclitaxel]
cellular uptake in presence of transporter inhibitors [1]: no influence on PTX transport
